≈ marks a conversion by molar mass, not a printed value.

Type in all cases: functional
Test [1] deals with Enterococcus faecium. The test is described as follows: Antibacterial activity against quinupristin-dalfopristin resistant and ermB gene expressing Enterococcus faecium isolate KS46 containing streptogramin A resistance genes vatG and vgaD isolated from healthy human stool samples.
Test [2] deals with Enterococcus faecium. The test is described as follows: Antibacterial activity against quinupristin-dalfopristin resistant and vanA gene expressing Enterococcus faecium isolate GAV12 containing streptogramin A resistance genes vatG and vgaD isolated from chicken meat samples. In short, it runs like this:
(§1)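 Isolates were recovered from fecal samples (human, poultry, swine; 2000/2003) or retail meat (2003). Samples were enriched in Enterococcosel broth for 48 h at 37°C, then streaked on Enterococcosel agar containing Q-D at 2 μg/ml to select resistant E. faecium. vatG and vgaD were detected by PCR with gene-specific primers: 30 cycles, annealing at 55°C.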

For test [3], the system named is Enterococcus faecium. The test is described as follows: Antibacterial activity against quinupristin-dalfopristin resistant and ermB and vanA gene expressing Enterococcus faecium isolate C19 containing streptogramin A resistance genes vatG and vgaD isolated from poultry stool samples.
The subject of test [4] is Enterococcus faecium. The test is described as follows: Antibacterial activity against quinupristin-dalfopristin resistant and ermB gene expressing Enterococcus faecium isolate CS103 containing streptogramin A resistance genes vatG and vgaD isolated from poultry stool samples.
Test [5] deals with Enterococcus faecium. The test is described as follows: Antibacterial activity against quinupristin-dalfopristin resistant and vanA gene expressing Enterococcus faecium isolate GAV04 containing streptogramin A resistance genes vatG and vgaD isolated from chicken meat samples.
The test system of test [6] is Enterococcus faecium. The test is described as follows: Antibacterial activity against quinupristin-dalfopristin resistant Enterococcus faecium isolate ES022 containing streptogramin A resistance genes vatG and vgaD isolated from swine stool samples.
Test [7] relates to Enterococcus faecium. The test is described as follows: Antibacterial activity against quinupristin-dalfopristin resistant and ermB gene expressing Enterococcus faecium isolate CS098 containing streptogramin A resistance genes vatG and vgaD isolated from poultry stool samples.
Test [8] concerns Enterococcus faecium. The test is described as follows: Antibacterial activity against quinupristin-dalfopristin resistant and ermB gene expressing Enterococcus faecium isolate CS106 containing streptogramin A resistance genes vatG and vgaD isolated from poultry stool samples.
Test [9] has as its system Enterococcus faecium. The test is described as follows: Antibacterial activity against quinupristin-dalfopristin resistant and ermB gene expressing Enterococcus faecium isolate JS79 containing streptogramin A resistance genes vatG and vgaD isolated from healthy human stool samples.
Test [10] relates to Enterococcus faecium. The test is described as follows: Antibacterial activity against quinupristin-dalfopristin resistant and ermB and vanA gene expressing Enterococcus faecium isolate A15 containing streptogramin A resistance genes vatG and vgaD isolated from poultry stool samples. In short, it runs like this: as §1
Test [11] deals with Enterococcus faecium. The test is described as follows: Antibacterial activity against quinupristin-dalfopristin abd erythromycin sensitive aEnterococcus faecium U201 transconjugants receiving ermB genes and vatG gene from quinupristin-dalfopristin resistant Enterococcus faecium isolate. In short, it runs like this:
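Transconjugants came from broth mating: donor and recipient overnight M17 cultures were mixed 1:1 into fresh M17 broth for 6 h at 37°C. Selection was on BHI agar with erythromycin (100 μg/ml) and ampicillin (100 μg/ml) for 24 h at 37°C. The erythromycin and Q-D MICs were compared with the donor's.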

Test [12] concerns Enterococcus faecium. The test is described as follows: Antibacterial activity against quinupristin-dalfopristin resistant and ermB gene expressing Enterococcus faecium isolate CS121 containing streptogramin A resistance genes vatG and vgaD isolated from poultry stool samples.
The test system of test [13] is Enterococcus faecium. The test is described as follows: Antibacterial activity against quinupristin-dalfopristin resistant and ermB gene expressing Enterococcus faecium isolate AS115 containing streptogramin A resistance genes vatG and vgaD isolated from poultry stool samples. In a few lines:
as §1

By MIC is commonly meant the smallest concentration in the dilution series that meets the test's criterion for growth inhibition. Take `CC[C@H]1OC(=O)[C@H](C)[C@@H](O[C@H]2C[C@@](C)(OC)[C@@H](O)[C@H](C)O2)[C@H](C)[C@@H](O[C@@H]2O[C@H](C)C[C@H](N(C)C)[C@H]2O)[C@](C)(O)C[C@@H](C)C(=O)[C@H](C)[C@@H](O)[C@]1(C)O` [ERYTHROMYCIN]: the MIC against Enterococcus faecium [1] was 256 µg/mL (≈ 349 µM); against Enterococcus faecium [2], below 1 µg/mL; against Enterococcus faecium [3], 256 µg/mL (≈ 349 µM); against Enterococcus faecium [4], 256 µg/mL (≈ 349 µM); in the test with Enterococcus faecium [5], below 1 µg/mL; against Enterococcus faecium [6] it was 0.1 µg/mL (≈ 0.136 µM). The minimal inhibitory concentration (MIC) against Enterococcus faecium [7], with Enterococcus faecium [8], in the test on Enterococcus faecium [9], in the test with Enterococcus faecium [10], against Enterococcus faecium [11] and with Enterococcus faecium [12] was 256 µg/mL (≈ 349 µM) throughout. Also, the minimum inhibitory concentration (MIC) in the test with Enterococcus faecium [13] turned out to be 256 µg/mL (≈ 349 µM).

On to `CN[C@H](CC(C)C)C(=O)N[C@H]1C(=O)N[C@@H](CC(N)=O)C(=O)N[C@H]2C(=O)N[C@H]3C(=O)N[C@H](C(=O)N[C@H](C(=O)O)c4cc(O)cc(O)c4-c4cc3ccc4O)[C@H](O)c3ccc(c(Cl)c3)Oc3cc2cc(c3O[C@@H]2O[C@H](CO)[C@@H](O)[C@H](O)[C@H]2O[C@H]2C[C@](C)(N)[C@H](O)[C@H](C)O2)Oc2ccc(cc2Cl)[C@H]1O` [VANCOMYCIN], for which the minimum inhibitory concentration (MIC) with Enterococcus faecium [1] was below 1 µg/mL; with Enterococcus faecium [2] it was 256 µg/mL (≈ 177 µM); in the test with Enterococcus faecium [3], 256 µg/mL (≈ 177 µM); in the test with Enterococcus faecium [4], below 1 µg/mL; in the test with Enterococcus faecium [5], 256 µg/mL (≈ 177 µM); in the test with Enterococcus faecium [6] it was below 1 µg/mL. The minimal inhibitory concentration (MIC) in the test with Enterococcus faecium [7] was below 1 µg/mL; in the test with Enterococcus faecium [8], below 1 µg/mL; against Enterococcus faecium [9], below 1 µg/mL; in the test on Enterococcus faecium [10] it was 256 µg/mL (≈ 177 µM); with Enterococcus faecium [12], below 1 µg/mL; with Enterococcus faecium [13], below 1 µg/mL.
